Paper PMC13647048 (Zoological Research, 2026)

What was measured:
[1] = test system: CLP-induced septic BALB/c mice; experiment: CLP-induced sepsis in mice; assay type: in vivo, mouse
Outline: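 Male BALB/c mice, eight weeks old, 18–25 g, acclimatized 3 days, then anesthetized with xylazine 8 mg/kg plus ketamine 100 mg/kg. CLP was done under aseptic conditions; sham mice had the same surgery without CLP. Within 1 h post-surgery mice got test compound 5 mg/kg, DXM 10 mg/kg or 0.9% saline i.p. Survival was followed 72 h and clinical scoring done at 24 h. A separate cohort gave blood and organs at 12 h for cytokines.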

E. coli ATCC 25922 = experiment: Time-kill assay; assay type: cell-based, Escherichia coli; settings: meropenem 0.015 μmol/L; not completely eradicated within this time; n=3
Outline: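 E. coli ATCC 25922 was exposed to test compound at several concentrations and sampled over incubation time. Viable CFU were counted by the spread plate method. Normal saline served as negative control and meropenem as positive control.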

[2] = test system: Escherichia coli ATCC 25922; experiment: MIC, two-fold dilution, E. coli; assay type: cell-based; settings: meropenem as positive control, E. coli ATCC 25922
[3] = serum and lung, HR-CATH2 5 mg/kg or DXM 10 mg/kg i.p., 12 h post-surgery

MIC (positive control) [2] [mol/L] | SMILES | Clinical scores ([1]; 24 h after CLP, DXM 10 mg/kg i.p.) | Survival ([1]; 72 h after CLP, DXM 10 mg/kg i.p., n=10 per group) | Histopathological tissue injury ([1]; lung, kidney, liver, H&E, HR-CATH2 5 mg/kg or DXM 10 mg/kg i.p. at 1 h after CLP, 12 h post-surgery) | MPO activity ([1]; lung, HR-CATH2 5 mg/kg or DXM 10 mg/kg i.p., 12 h post-surgery) | IL-1β concentration [1, 3] | IL-6 concentration [1, 3] | MCP-1 concentration [1, 3] | TNF-α concentration [1, 3] | Time to complete eradication of E. coli (E. coli ATCC 25922) [min]
– | C[C@@H]1C[C@H]2[C@@H]3CCC4=CC(=O)C=C[C@]4(C)[C@@]3(F)[C@@H](O)C[C@]2(C)[C@@]1(O)C(=O)CO [DXM, dexamethasone] | reduced clinical scores | markedly improved survival | significantly alleviated tissue injury | significantly attenuated | significantly attenuated | significantly attenuated | significantly attenuated | significantly attenuated | –
0.015 | C[C@@H](O)[C@H]1C(=O)N2C(C(=O)O)=C(S[C@@H]3CN[C@H](C(=O)N(C)C)C3)[C@H](C)[C@H]12 [meropenem] | – | – | – | – | – | – | – | – | > 180
